The source of these data is ChEMBL document CHEMBL2203068, “Antibacterial butenolides from the Korean tunicate Pseudodistoma antinboja” (2012).

In one assay the test system is Klebsiella pneumoniae. Kind of assay: Antimicrobial activity against Klebsiella pneumoniae ATCC 4352 incubated for 24 hrs by microtiter broth dilution method. It counts as functional, organism-based. In a few lines: (§1)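 Two-fold serial dilutions of compounds in DMSO were added to Mueller Hinton broth in 96-well microtiter plates (final 0.64% DMSO). Wells were inoculated with overnight bacterial culture at 5 × 10⁵ cfu/mL and incubated at 37 °C for 24 h. The MIC was the lowest concentration with no visible growth.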

The subject of the next assay is Salmonella typhimurium. Kind of assay: Antimicrobial activity against Salmonella typhimurium ATCC 14028 incubated for 24 hrs by microtiter broth dilution method. It counts as functional, organism-based. The note with it: Salmonella enterica subsp. enterica serovar Typhimurium. In a few lines: as §1
In general terms: Broth dilution looks for growth in wells or tubes with falling amounts of substance.

For another assay, the system named is Escherichia coli. As to the kind of experiment: Antimicrobial activity against Escherichia coli ATCC 11775 incubated for 24 hrs by microtiter broth dilution method. It counts as functional, organism-based. In a few lines: as §1
Assay [1] relates to Staphylococcus aureus. Kind of assay: Antimicrobial activity against Staphylococcus aureus ATCC 6538 incubated for 24 hrs by microtiter broth dilution method. It counts as functional. The note with it: ATCC 6538, 24 h. In a few lines:
as §1

Assay [2] has as its system Staphylococcus epidermidis. As to the kind of experiment: Antimicrobial activity against Staphylococcus epidermidis ATCC 12228 incubated for 24 hrs by microtiter broth dilution method. It counts as functional. The following applies: ATCC 12228, 24 h. A digest of the protocol:
as §1

A further assay relates to Kocuria rhizophila. As to the kind of experiment: Antimicrobial activity against Kocuria rhizophila ATCC 9341 incubated for 24 hrs by microtiter broth dilution method. It counts as functional. The following applies: ATCC 9341, 24 h. In a few lines:
as §1

The next assay concerns Bacillus subtilis. As to the kind of experiment: Antimicrobial activity against Bacillus subtilis ATCC 6633 incubated for 24 hrs by microtiter broth dilution method. It counts as functional. The note with it: ATCC 6633, 24 h. In a few lines:
as §1

Assay [3] deals with Staphylococcus aureus. As to the kind of experiment: Antimicrobial activity against methicillin-sensitive Staphylococcus aureus CCARM 0027 incubated for 24 hrs by microtiter broth dilution method. It counts as functional. The following applies: CCARM 0027, 24 h. A digest of the protocol: (§2)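 Two-fold serial dilutions of compound in DMSO were made in Mueller Hinton broth in 96-well microtiter plates, with 0.64% DMSO final. Each well was inoculated with an overnight bacterial culture at 5 × 10⁵ cfu/mL and incubated at 37 °C for 24 h. MIC was the lowest concentration showing no visible growth.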

The subject of assay [4] is Staphylococcus aureus. Kind of assay: Antimicrobial activity against methicillin-sensitive Staphylococcus aureus CCARM 0204 incubated for 24 hrs by microtiter broth dilution method. It counts as functional. The following applies: CCARM 0204, 24 h. A digest of the protocol:
as §2

In assay [5] the test system is Staphylococcus aureus. Kind of assay: Antimicrobial activity against methicillin-sensitive Staphylococcus aureus CCARM 0205 incubated for 24 hrs by microtiter broth dilution method. The following applies: CCARM 0205, 24 h. It counts as functional. A digest of the protocol:
as §2

Assay [6] concerns Staphylococcus aureus. Kind of assay: Antimicrobial activity against methicillin-sensitive Staphylococcus aureus CCARM 3640 incubated for 24 hrs by microtiter broth dilution method. It counts as functional. The note with it: CCARM 3640, 24 h. A digest of the protocol: as §2
Assay [7] relates to Staphylococcus aureus. As to the kind of experiment: Antimicrobial activity against methicillin-resistant Staphylococcus aureus CCARM 3089 incubated for 24 hrs by microtiter broth dilution method. It counts as functional. The following applies: CCARM 3089, 24 h. A digest of the protocol: as §2
The test system of assay [8] is Staphylococcus aureus. Kind of assay: Antimicrobial activity against methicillin-resistant Staphylococcus aureus CCARM 3090 incubated for 24 hrs by microtiter broth dilution method. It counts as functional. The following applies: CCARM 3090, 24 h. A digest of the protocol:
as §2

Assay [9] concerns Staphylococcus aureus. As to the kind of experiment: Antimicrobial activity against methicillin-resistant Staphylococcus aureus CCARM 3634 incubated for 24 hrs by microtiter broth dilution method. The following applies: CCARM 3634, 24 h. It counts as functional. A digest of the protocol: as §2
Assay [10] has as its system Staphylococcus aureus. Kind of assay: Antimicrobial activity against methicillin-resistant Staphylococcus aureus CCARM 3635 incubated for 24 hrs by microtiter broth dilution method. It counts as functional. The note with it: CCARM 3635, 24 h. In a few lines: as §2

Structures are written as SMILES. Converted amounts (≈) assume the structure as drawn. The source made the active and inactive calls. No cut-off for these calls is given here.

One may read the MIC as the lowest concentration found to suppress growth. In the case of `COc1ccc(C=C2OC(=O)C=C2c2ccc(O)c(Br)c2)cc1`, the MIC entry with Klebsiella pneumoniae, in the assay on Salmonella typhimurium and with Escherichia coli was “inactive” in each case. The minimal inhibitory concentration (MIC) was greater than 50 µg/mL in the assay with Staphylococcus aureus [1]; 25 µg/mL (≈ 67 µM) in assay [2]; 3.1 µg/mL (≈ 8.31 µM) with Kocuria rhizophila; 50 µg/mL (≈ 134 µM) in the assay on Bacillus subtilis; greater than 32 µg/mL in the assay with Staphylococcus aureus [3]; greater than 32 µg/mL with Staphylococcus aureus [4]. Besides, the MIC against Staphylococcus aureus [5], in the assay on Staphylococcus aureus [6], against Staphylococcus aureus [7], against Staphylococcus aureus [8], in the assay on Staphylococcus aureus [9] and against Staphylococcus aureus [10] was greater than 32 µg/mL in each case.

Regarding `CCCCCCCCCC(=O)N[C@@H](Cc1c[nH]c2ccccc12)C(=O)N[C@H](CC(N)=O)C(=O)N[C@@H](CC(=O)O)C(=O)N[C@@H]1C(=O)NCC(=O)N[C@@H](CCCN)C(=O)N[C@@H](CC(=O)O)C(=O)N[C@H](C)C(=O)N[C@@H](CC(=O)O)C(=O)NCC(=O)N[C@H](CO)C(=O)N[C@@H]([C@H](C)CC(=O)O)C(=O)N[C@@H](CC(=O)c2ccccc2N)C(=O)O[C@@H]1C`, the MIC against Staphylococcus aureus [3] is 16 µg/mL (≈ 9.87 µM); in the assay on Staphylococcus aureus [4], 4 µg/mL (≈ 2.47 µM); against Staphylococcus aureus [5], 2 µg/mL (≈ 1.23 µM); against Staphylococcus aureus [6] it was 16 µg/mL (≈ 9.87 µM); with Staphylococcus aureus [7], greater than 32 µg/mL; against Staphylococcus aureus [8] it was greater than 32 µg/mL. The minimal inhibitory concentration (MIC) with Staphylococcus aureus [9] and in the assay on Staphylococcus aureus [10] was greater than 32 µg/mL each time.

On to `O=C1O/C(=C\c2cc(Br)c(O)c(Br)c2)C(c2cc(Br)c(O)c(Br)c2)=C1C(=O)c1cc(Br)c(O)c(Br)c1` [CADIOLIDE B], for which the MIC entry in the assay on Klebsiella pneumoniae, with Salmonella typhimurium and in the assay with Escherichia coli was “inactive” throughout. The MIC stood at 3.1 µg/mL (≈ 3.55 µM) against Staphylococcus aureus [1]; 3.1 µg/mL (≈ 3.55 µM) in assay [2]; 3.1 µg/mL (≈ 3.55 µM) against Kocuria rhizophila; 3.1 µg/mL (≈ 3.55 µM) against Bacillus subtilis; 2 µg/mL (≈ 2.29 µM) in the assay with Staphylococcus aureus [3]; 1 µg/mL (≈ 1.14 µM) in the assay with Staphylococcus aureus [4]. The MIC against Staphylococcus aureus [5] was determined as 2 µg/mL (≈ 2.29 µM); against Staphylococcus aureus [6], 1 µg/mL (≈ 1.14 µM); with Staphylococcus aureus [7], 1 µg/mL (≈ 1.14 µM); with Staphylococcus aureus [8] it was 1 µg/mL (≈ 1.14 µM); in the assay on Staphylococcus aureus [9], 1 µg/mL (≈ 1.14 µM); with Staphylococcus aureus [10], 0.5 µg/mL (≈ 0.572 µM).

With `O=C1O/C(=C\c2ccc(O)c(Br)c2)C(c2ccc(O)c(Br)c2)=C1C(=O)c1cc(Br)c(O)c(Br)c1` [CADIOLIDE C], the MIC result in the assay on Klebsiella pneumoniae, with Salmonella typhimurium and in the assay with Escherichia coli was “inactive” throughout. Further, the MIC against Staphylococcus aureus [1] came to 0.4 µg/mL (≈ 0.559 µM); in assay [2], 0.4 µg/mL (≈ 0.559 µM); against Kocuria rhizophila, 0.2 µg/mL (≈ 0.279 µM); against Bacillus subtilis, 3.1 µg/mL (≈ 4.33 µM); in the assay with Staphylococcus aureus [3], 0.5 µg/mL (≈ 0.698 µM); with Staphylococcus aureus [4], 0.25 µg/mL (≈ 0.349 µM). Also, the MIC with Staphylococcus aureus [5] was 0.25 µg/mL (≈ 0.349 µM); against Staphylococcus aureus [6] it was less than 0.13 µg/mL; in the assay on Staphylococcus aureus [7] it was 0.5 µg/mL (≈ 0.698 µM); against Staphylococcus aureus [8] it was 0.25 µg/mL (≈ 0.349 µM); in the assay with Staphylococcus aureus [9] it was 0.5 µg/mL (≈ 0.698 µM); in the assay on Staphylococcus aureus [10] it was less than 0.13 µg/mL.

Take `O=C1O/C(=C\c2ccc(O)c(Br)c2)C(c2cc(Br)c(O)c(Br)c2)=C1C(=O)c1cc(Br)c(O)c(Br)c1` [CADIOLIDE D]: the MIC result in the assay with Klebsiella pneumoniae, in the assay with Salmonella typhimurium and with Escherichia coli was “inactive” each time. In addition, the MIC against Staphylococcus aureus [1] is 6.3 µg/mL (≈ 7.93 µM); in assay [2], 0.8 µg/mL (≈ 1.01 µM); with Kocuria rhizophila, 1.6 µg/mL (≈ 2.01 µM); in the assay on Bacillus subtilis, 6.3 µg/mL (≈ 7.93 µM); against Staphylococcus aureus [3] it was 0.5 µg/mL (≈ 0.629 µM); against Staphylococcus aureus [4] it was 0.5 µg/mL (≈ 0.629 µM). Besides, the MIC in the assay with Staphylococcus aureus [5] came to 0.25 µg/mL (≈ 0.315 µM); in the assay on Staphylococcus aureus [6], 0.25 µg/mL (≈ 0.315 µM); against Staphylococcus aureus [7] it was 0.5 µg/mL (≈ 0.629 µM); in the assay on Staphylococcus aureus [8], 0.25 µg/mL (≈ 0.315 µM); with Staphylococcus aureus [9], 1 µg/mL (≈ 1.26 µM); against Staphylococcus aureus [10], 0.25 µg/mL (≈ 0.315 µM).

On to `O=C1O/C(=C\c2cc(Br)c(O)c(Br)c2)C(c2ccc(O)c(Br)c2)=C1C(=O)c1cc(Br)c(O)c(Br)c1` [CADIOLIDE E], for which the MIC result in the assay on Klebsiella pneumoniae, in the assay on Salmonella typhimurium and in the assay on Escherichia coli was “inactive” throughout. Further, the MIC in the assay with Staphylococcus aureus [1] is 3.1 µg/mL (≈ 3.9 µM); in assay [2] it was 6.3 µg/mL (≈ 7.93 µM); in the assay on Kocuria rhizophila, 0.2 µg/mL (≈ 0.252 µM); in the assay on Bacillus subtilis, 3.1 µg/mL (≈ 3.9 µM); with Staphylococcus aureus [3], 2 µg/mL (≈ 2.52 µM); in the assay on Staphylococcus aureus [4], 2 µg/mL (≈ 2.52 µM). For the same compound, the MIC was 4 µg/mL (≈ 5.03 µM) in the assay on Staphylococcus aureus [5]; 0.25 µg/mL (≈ 0.315 µM) in the assay with Staphylococcus aureus [6]; 1 µg/mL (≈ 1.26 µM) in the assay with Staphylococcus aureus [7]; 1 µg/mL (≈ 1.26 µM) in the assay with Staphylococcus aureus [8]; 2 µg/mL (≈ 2.52 µM) in the assay on Staphylococcus aureus [9]; 0.5 µg/mL (≈ 0.629 µM) in the assay on Staphylococcus aureus [10].
